Assay results from publication PMC2212267 (The Journal of Experimental Medicine, 1998).
Where no end group is shown, it is not given here. 5,6‑carboxyfluorescein = 5,6-carboxyfluorescein

Columns and labels:
I-A^u [1] = target: T1, I-A^u (Mus musculus, UniProt P06344+P14438); assay: FACS binding of biotinylated MBP peptides to live L cell transfectants; conditions: wild-type I-A^u; among 4A, 4E, 4Y; Fig. 1 a
T1 sequence (P14438 1-227): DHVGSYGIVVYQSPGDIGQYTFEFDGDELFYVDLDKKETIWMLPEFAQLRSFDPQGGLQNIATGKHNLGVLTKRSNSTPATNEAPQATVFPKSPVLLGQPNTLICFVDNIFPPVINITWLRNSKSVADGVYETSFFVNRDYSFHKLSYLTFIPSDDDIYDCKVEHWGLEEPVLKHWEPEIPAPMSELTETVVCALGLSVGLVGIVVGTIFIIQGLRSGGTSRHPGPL
T1 sequence (P06344 28-263): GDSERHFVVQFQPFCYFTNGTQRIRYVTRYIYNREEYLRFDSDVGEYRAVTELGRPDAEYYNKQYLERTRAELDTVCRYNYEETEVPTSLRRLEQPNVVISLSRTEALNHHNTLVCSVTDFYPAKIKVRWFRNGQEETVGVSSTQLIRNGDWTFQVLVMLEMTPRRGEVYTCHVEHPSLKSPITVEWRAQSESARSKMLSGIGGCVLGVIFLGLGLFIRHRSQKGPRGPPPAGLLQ
Outline: (§1)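 Live L cell transfectants (wild-type or β9-mutant I-A, 5 × 10^5 cells) washed, then incubated 4 h at 37°C, 7% CO2 with 200 μM biotinylated MBP analogue in RPMI 1640/1% BSA. Washed twice, then streptavidin–Quantum red/PE for 20 min on ice. MHC level read with FITC anti-Aβk,u mAb 10-2.16; propidium iodide viability stain. Net binding is mean fluorescence minus nontransfected L cells plus peptide, divided by FITC signal, then normalized to 4A peptide on wild-type transfectant.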

I-A^k = I-A^k (Mus musculus, UniProt P01910+P06343); assay: as above; conditions: β9 mutant I-A^k H9V; among 4A, 4E, 4Y; Fig. 1 a
Chain of I-A^k (P01910 24-256): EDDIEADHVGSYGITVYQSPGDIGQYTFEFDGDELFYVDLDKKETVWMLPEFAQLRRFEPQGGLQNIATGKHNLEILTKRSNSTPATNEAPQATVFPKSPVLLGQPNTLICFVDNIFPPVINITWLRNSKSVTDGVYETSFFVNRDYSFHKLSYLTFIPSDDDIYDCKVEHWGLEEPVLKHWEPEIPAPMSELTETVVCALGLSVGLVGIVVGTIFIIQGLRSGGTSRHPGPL
Chain of I-A^k (P06343 28-263): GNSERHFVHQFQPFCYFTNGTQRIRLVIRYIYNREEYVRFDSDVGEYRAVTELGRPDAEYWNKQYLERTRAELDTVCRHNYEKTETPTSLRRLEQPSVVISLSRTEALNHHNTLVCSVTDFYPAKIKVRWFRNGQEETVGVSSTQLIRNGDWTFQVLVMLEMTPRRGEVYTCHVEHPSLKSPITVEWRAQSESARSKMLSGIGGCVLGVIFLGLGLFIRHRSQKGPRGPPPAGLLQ
Outline: as §1

[2] = system: MBP-responsive T cell lines; assay: Proliferation responses of MBP-responsive T cell lines; format: cell-based; conditions: unpublished data (Rabinowitz, J.D.)
I-A^u [3] = target: T1, I-A^u; assay: Peptide dissociation kinetics from purified MHC protein; format: binding; conditions: fluorescein-labeled peptide, pH 5.3, 37°C, HPSEC; Fig. 4 b
[4] = target: I-A^u class II MHC protein, purified (mouse); assay: peptide dissociation kinetics followed by HPSEC with fluorescence detection
[5] = target: I-A^k class II MHC protein, wild type, on L cell transfectants (mouse); assay: flow cytometry on cells

4Y: MBP peptide with residue 4 lysine replaced with tyrosine (Ac-ASQYRPSQRHGSK-biotin)
peptide preference of I-A^u in FACS binding (I-A^u [1]): prefers
peptide preference of I-A^k H9V in FACS binding (I-A^k): prefers

ISQAVAASQKRPSQRSKY [ova-MBP]
proliferation responses of a series of MBP-responsive T cell lines [2]: abrogated proliferation responses
slower dissociation from I-A^u than wild-type MBP Ac1-12 (I-A^u [3]): ~80 fold

ISQAVAASQYRPSQRSKY [ova-MBP K4Y]
proliferation responses of a series of MBP-responsive T cell lines [2]: abrogated proliferation responses

B1: ova-MBP K4Y, fluorescein-labelled (peptide)
peptide: {5,6‑carboxyfluorescein}-ISQAVAASQYRPSQRSKY
dissociation half-time (t 1/2) [4]: > 200 h
fold increase in stability of binding over wild-type MBP [4]: > 1000 fold

B2: ova-MBP (NH2-terminally extended MBP peptide), fluorescein-labelled (peptide)
peptide: {5,6‑carboxyfluorescein}-ISQAVAASQKRPSQRSKY
fold slower dissociation than wild-type MBP Ac1-12 [4]: 80 fold

B3: biotinylated MBP Ac1-13 K4E (rat MBP sequence) (peptide)
peptide: Ac-ASQERPSQRHGSK-biotin
fold improvement of binding over MBP Ac1-11 4A [5]: 2 fold
fold improvement of binding over wild-type MBP [5]: > 20 fold
